Measured values taken from ChEMBL document CHEMBL1155278, “3,4-Diaryl-isoxazoles and -imidazoles as potent dual inhibitors of p38alpha mitogen activated protein kinase and casein kinase 1delta” (J Med Chem, 2009).

Tests used:
[1] = biological target: MAP/microtubule affinity-regulating kinase 3 (Homo sapiens) (UniProt P27448); experiment: Inhibition of MARK3 assessed as residual activity at 10 uM by Cherenkov counting relative to control in presence of 5 uM ATP
[2] = biological target: Serine/threonine-protein kinase 26 (Homo sapiens) (UniProt Q9P289); experiment: Inhibition of MST4 assessed as residual activity at 10 uM by Cherenkov counting relative to control in presence of 20 uM ATP
Sequence of Serine/threonine-protein kinase 26 (Homo sapiens) (Q9P289 2-416 limits assumed): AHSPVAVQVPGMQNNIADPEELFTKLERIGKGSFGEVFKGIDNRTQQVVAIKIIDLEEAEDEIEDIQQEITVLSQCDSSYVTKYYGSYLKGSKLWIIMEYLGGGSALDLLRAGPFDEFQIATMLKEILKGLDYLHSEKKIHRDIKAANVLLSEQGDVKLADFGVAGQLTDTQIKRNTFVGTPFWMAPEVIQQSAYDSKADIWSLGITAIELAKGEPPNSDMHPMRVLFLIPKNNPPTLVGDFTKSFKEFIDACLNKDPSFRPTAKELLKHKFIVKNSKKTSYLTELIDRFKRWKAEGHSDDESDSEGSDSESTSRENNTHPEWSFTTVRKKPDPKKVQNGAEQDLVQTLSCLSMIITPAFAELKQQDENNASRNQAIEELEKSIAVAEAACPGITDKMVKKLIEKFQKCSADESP

[3] = biological target: Serine/threonine-protein kinase PAK 4 (Homo sapiens) (UniProt O96013); experiment: Inhibition of PAK4 assessed as residual activity at 10 uM by Cherenkov counting relative to control in presence of 5 uM ATP
Sequence of Serine/threonine-protein kinase PAK 4 (Homo sapiens) (O96013 whole entry, looked up): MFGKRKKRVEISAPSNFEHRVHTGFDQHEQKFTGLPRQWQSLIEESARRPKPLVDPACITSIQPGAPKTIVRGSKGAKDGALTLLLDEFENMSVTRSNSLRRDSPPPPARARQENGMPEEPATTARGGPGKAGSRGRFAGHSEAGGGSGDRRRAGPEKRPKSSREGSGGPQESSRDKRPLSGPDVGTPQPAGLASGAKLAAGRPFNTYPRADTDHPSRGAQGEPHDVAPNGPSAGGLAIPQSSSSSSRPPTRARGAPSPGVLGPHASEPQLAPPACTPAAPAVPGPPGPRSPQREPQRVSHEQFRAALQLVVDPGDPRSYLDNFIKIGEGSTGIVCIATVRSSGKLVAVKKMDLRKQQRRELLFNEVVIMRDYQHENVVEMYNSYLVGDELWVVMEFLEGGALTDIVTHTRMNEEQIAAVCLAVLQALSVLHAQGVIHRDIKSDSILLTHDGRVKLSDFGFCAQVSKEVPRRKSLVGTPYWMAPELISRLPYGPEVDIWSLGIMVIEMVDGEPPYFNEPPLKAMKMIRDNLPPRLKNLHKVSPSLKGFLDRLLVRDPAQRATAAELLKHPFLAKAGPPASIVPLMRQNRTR

[4] = biological target: T1, Serine/threonine-protein kinase Nek2 (Homo sapiens) (UniProt P51955); experiment: Inhibition of NEK2a assessed as residual activity at 10 uM by Cherenkov counting relative to control in presence of 50 uM ATP
T1 sequence (whole entry): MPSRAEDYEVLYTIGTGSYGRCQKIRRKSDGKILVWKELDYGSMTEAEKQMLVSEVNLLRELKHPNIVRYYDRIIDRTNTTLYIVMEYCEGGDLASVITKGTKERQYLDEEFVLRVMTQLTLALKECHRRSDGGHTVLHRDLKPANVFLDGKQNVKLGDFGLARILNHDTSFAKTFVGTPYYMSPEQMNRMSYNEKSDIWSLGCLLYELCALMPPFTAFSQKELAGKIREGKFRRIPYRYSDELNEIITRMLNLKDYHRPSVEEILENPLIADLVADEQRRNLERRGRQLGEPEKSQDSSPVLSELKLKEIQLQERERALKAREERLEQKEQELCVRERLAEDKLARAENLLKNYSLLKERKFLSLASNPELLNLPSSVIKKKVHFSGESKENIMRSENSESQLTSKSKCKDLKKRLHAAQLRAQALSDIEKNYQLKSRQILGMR

[5] = biological target: T2, Dual specificity tyrosine-phosphorylation-regulated kinase 3 (Homo sapiens) (UniProt O43781); experiment: Inhibition of DYRK3 assessed as residual activity at 10 uM by Cherenkov counting relative to control in presence of 5 uM ATP
T2 sequence (whole entry): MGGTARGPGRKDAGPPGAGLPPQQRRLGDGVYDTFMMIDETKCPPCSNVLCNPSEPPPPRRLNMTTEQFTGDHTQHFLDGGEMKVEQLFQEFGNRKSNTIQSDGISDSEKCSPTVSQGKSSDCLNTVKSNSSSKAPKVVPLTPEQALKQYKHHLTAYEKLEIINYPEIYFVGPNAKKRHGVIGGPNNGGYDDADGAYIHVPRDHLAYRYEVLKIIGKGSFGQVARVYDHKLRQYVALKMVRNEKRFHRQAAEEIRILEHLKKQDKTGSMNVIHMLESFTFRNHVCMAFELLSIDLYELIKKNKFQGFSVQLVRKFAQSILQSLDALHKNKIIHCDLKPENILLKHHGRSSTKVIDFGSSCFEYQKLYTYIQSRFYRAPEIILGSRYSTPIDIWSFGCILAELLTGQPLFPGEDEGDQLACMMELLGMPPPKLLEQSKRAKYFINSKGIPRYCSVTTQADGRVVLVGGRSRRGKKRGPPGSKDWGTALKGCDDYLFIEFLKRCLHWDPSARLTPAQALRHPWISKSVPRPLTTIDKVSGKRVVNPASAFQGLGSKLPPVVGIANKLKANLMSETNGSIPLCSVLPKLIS
Summary of the method: (§1)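 Single-point profiling at 10 µM in a panel of 78 protein kinases. Kinase activity is expressed as a percentage relative to control assays without compound.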

[6] = biological target: Casein kinase I isoform delta (Homo sapiens, UniProt P48730); experiment: Inhibition of CK1delta at 10 uM by Cherenkov counting in presence of 20 uM ATP
Sequence of Casein kinase I isoform delta (P48730 whole entry, looked up, canonical isoform): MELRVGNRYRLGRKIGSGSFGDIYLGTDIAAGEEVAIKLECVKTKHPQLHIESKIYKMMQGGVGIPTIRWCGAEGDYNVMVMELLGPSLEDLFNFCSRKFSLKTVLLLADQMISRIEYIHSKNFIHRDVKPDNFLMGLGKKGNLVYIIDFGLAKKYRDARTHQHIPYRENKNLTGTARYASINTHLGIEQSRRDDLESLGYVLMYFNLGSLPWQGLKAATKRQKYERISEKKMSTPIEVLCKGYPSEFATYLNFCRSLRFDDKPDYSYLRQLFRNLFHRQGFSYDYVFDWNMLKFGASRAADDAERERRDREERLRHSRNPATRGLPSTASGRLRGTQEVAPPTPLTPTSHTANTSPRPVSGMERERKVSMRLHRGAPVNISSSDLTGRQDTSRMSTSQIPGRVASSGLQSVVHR

[7] = biological target: Glycogen synthase kinase-3 beta (Homo sapiens) (UniProt P49841); experiment: Inhibition of GSK3-beta assessed as residual activity at 10 uM by Cherenkov counting relative to control in presence of 5 uM ATP; summary of the method: as §1
Sequence of Glycogen synthase kinase-3 beta (Homo sapiens) (P49841 whole entry, looked up): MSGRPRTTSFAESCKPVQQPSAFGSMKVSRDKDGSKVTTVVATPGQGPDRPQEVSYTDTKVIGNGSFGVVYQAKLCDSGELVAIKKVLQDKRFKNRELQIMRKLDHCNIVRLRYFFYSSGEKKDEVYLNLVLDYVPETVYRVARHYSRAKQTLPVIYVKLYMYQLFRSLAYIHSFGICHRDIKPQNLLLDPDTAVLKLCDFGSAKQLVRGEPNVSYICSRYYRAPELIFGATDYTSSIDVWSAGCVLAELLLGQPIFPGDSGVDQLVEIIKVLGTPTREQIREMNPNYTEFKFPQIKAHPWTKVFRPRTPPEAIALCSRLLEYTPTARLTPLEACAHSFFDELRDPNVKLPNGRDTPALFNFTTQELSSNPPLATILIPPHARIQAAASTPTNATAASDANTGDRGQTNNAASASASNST

[8] = biological target: T3, Serine/threonine-protein kinase Sgk1 (Homo sapiens) (UniProt O00141); experiment: Inhibition of SGK1 assessed as residual activity at 0.1 uM by Cherenkov counting relative to control in presence of 20 uM ATP
T3 sequence (whole entry): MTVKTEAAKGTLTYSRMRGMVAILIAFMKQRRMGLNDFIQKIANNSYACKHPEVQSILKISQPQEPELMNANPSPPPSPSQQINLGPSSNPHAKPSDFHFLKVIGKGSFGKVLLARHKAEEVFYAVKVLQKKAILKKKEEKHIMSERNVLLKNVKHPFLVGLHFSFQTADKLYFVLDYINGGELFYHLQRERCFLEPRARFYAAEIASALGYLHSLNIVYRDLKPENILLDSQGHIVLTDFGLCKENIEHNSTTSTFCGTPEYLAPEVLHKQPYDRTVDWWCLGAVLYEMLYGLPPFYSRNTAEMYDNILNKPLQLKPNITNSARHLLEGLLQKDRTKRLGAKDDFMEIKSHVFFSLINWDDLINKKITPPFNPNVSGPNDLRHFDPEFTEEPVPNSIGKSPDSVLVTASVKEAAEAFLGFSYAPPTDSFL
Summary of the method: (§2)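 Single-concentration screen at 0.1 μM in a 76-kinase panel. ATP for each kinase was set near its Km for ATP. Residual activity is given as a percentage of control assays without compound, mean of n = 3 ± SD.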

[9] = biological target: Proto-oncogene tyrosine-protein kinase Src (Homo sapiens) (UniProt P12931); experiment: Inhibition of Src assessed as residual activity at 0.1 uM by Cherenkov counting relative to control in presence of 50 uM ATP; summary of the method: as §2
Sequence of Proto-oncogene tyrosine-protein kinase Src (Homo sapiens) (P12931 2-536 limits assumed): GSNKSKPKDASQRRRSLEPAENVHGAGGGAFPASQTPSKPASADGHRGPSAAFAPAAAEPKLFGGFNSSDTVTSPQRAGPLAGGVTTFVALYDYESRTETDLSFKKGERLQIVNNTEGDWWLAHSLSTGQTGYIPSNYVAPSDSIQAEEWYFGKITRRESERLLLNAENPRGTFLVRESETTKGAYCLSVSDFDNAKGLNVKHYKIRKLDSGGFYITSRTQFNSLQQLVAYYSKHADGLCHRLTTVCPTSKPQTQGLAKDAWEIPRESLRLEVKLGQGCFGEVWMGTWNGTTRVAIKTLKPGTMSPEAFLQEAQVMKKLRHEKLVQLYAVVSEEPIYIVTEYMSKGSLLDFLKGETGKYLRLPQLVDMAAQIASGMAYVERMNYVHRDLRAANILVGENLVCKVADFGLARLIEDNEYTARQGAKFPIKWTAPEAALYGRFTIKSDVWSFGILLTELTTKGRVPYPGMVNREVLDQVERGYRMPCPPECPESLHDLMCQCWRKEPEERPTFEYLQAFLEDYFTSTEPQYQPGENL

[10] = biological target: SRSF protein kinase 1 (Homo sapiens) (UniProt Q96SB4); experiment: Inhibition of SRPK1 assessed as residual activity at 0.1 uM by Cherenkov counting relative to control in presence of 50 uM ATP; summary of the method: as §2
Sequence of SRSF protein kinase 1 (Homo sapiens) (Q96SB4 whole entry): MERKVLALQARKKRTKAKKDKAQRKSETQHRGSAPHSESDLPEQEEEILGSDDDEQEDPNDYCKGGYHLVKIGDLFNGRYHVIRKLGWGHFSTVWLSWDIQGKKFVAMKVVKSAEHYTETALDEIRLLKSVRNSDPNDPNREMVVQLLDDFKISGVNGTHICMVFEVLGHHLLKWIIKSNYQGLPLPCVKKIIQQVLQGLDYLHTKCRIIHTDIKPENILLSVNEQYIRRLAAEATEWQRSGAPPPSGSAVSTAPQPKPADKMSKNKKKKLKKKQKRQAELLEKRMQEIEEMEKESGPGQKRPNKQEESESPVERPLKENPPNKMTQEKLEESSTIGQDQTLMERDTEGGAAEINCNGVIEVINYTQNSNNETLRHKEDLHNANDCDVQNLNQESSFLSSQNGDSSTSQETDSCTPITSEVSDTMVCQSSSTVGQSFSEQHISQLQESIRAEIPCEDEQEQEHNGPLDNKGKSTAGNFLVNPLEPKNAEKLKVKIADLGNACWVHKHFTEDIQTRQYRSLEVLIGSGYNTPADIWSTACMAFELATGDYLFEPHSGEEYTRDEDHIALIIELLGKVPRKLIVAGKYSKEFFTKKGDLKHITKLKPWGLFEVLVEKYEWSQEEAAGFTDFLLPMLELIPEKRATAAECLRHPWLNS

Sequence of MAP/microtubule affinity-regulating kinase 3 (Homo sapiens) (P27448 whole entry, looked up): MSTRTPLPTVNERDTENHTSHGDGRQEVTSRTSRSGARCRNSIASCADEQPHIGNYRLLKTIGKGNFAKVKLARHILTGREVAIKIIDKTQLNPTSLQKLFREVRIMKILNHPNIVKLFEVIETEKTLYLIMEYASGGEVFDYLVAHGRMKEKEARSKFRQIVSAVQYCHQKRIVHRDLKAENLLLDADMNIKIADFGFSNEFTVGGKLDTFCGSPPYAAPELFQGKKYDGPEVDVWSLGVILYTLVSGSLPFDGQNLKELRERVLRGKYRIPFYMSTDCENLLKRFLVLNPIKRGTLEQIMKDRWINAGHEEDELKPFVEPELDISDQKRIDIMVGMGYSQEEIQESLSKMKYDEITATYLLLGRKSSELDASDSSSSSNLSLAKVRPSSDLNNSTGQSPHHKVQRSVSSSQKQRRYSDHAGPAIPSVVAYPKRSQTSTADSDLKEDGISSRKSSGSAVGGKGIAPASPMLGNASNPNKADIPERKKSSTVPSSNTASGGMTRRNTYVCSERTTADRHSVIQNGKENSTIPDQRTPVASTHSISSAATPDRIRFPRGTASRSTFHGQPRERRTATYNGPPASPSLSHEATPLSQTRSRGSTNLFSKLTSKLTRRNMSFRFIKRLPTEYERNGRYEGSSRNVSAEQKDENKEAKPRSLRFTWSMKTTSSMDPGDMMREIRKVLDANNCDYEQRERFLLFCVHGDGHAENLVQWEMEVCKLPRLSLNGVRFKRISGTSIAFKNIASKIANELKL

CC(C)c1onc(-c2ccc(F)cc2)c1-c1ccncc1
Activity [1]: 95% | Activity [2]: 88% | Activity [3]: 106% | Activity [4]: 98% | Activity [5]: 97% | inhibition [6]: 90% | Activity [7]: 75%

COc1ccc(/C=C/C(=O)Nc2cc(-c3[nH]c([S+](C)[O-])nc3-c3ccc(F)cc3)ccn2)c(OC)c1 (stereo not given)
Activity [8]: 87% | Activity [9]: 63% | Activity [10]: 97%

COc1ccc(/C=C/C(=O)Nc2cc(-c3[nH]c(SC)nc3-c3ccc(F)cc3)ccn2)c(OC)c1
Activity [8]: 87% | Activity [9]: 49% | Activity [10]: 91%

CC(C)c1noc(-c2ccc(F)cc2)c1-c1ccncc1
Activity [1]: 92% | Activity [2]: 102% | Activity [3]: 107% | Activity [4]: 96% | Activity [5]: 101% | inhibition [6]: 40% | Activity [7]: 85%
